# Test results taken from ChEMBL document CHEMBL3098111, “Discovery of 2,5-diarylnicotinamides as selective orexin-2 receptor antagonists (2-SORAs)” (Bioorg Med Chem Lett, 2013).
# pIC50, pKi: −log10 of the molar value.
# Tests used:
# [1] = target: T1, Orexin/Hypocretin receptor type 1 (Homo sapiens, UniProt O43613); test: Displacement of [3H]SB-674042 from human orexin-1 receptor after 60 mins by scintillation counting analysis
# T1 sequence (O43613 whole entry): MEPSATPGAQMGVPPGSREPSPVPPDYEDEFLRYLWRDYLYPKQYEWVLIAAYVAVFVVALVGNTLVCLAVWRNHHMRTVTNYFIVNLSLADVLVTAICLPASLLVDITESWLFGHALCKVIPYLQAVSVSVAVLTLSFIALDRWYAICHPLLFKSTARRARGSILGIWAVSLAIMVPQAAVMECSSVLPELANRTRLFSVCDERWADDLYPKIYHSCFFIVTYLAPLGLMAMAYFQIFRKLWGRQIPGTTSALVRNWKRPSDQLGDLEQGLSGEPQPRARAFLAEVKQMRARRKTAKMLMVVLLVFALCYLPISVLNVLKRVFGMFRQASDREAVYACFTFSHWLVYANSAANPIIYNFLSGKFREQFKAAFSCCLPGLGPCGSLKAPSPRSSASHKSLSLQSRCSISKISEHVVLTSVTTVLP
# Summary of the method: (§1)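 Radioligand binding on membranes from human cells overexpressing the orexin receptor. Inhibition of high-affinity radioligand binding measured and expressed as Ki.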
# Homo sapiens = species: Homo sapiens; test: Selectivity ratio of Ki for human orexin-1 receptor to Ki for human orexin-2 receptor
# Summary of the method: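 Radioligand binding: a high-affinity radioligand was bound to membranes from human cells overexpressing OX1R or OX2R, and inhibition of that binding was measured and expressed as Ki. The ratio is the OX1R Ki divided by the OX2R Ki.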
# Orexin receptor type 2 [2] = target: T2, Orexin receptor type 2 (Homo sapiens, UniProt O43614); test: Displacement of [3H]SB-674042 from human orexin-2 receptor after 60 mins by scintillation counting analysis; summary of the method: as §1
# T2 sequence (O43614 whole entry): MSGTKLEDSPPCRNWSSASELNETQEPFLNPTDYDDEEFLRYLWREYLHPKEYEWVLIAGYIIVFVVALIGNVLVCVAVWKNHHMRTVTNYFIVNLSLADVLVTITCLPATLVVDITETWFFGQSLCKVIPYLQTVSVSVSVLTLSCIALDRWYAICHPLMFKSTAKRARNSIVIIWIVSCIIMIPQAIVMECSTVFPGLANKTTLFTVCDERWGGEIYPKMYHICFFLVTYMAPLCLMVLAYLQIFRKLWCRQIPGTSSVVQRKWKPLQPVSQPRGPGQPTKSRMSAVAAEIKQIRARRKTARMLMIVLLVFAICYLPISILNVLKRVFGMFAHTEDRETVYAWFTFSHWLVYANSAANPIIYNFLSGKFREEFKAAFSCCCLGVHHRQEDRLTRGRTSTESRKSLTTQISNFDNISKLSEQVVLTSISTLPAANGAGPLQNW
# [3] = Clearance in rat at 10 mg/kg; type: ADME, organism-based; parameters: dose 10 mg/kg; settings: in vivo
# [4] = Bioavailability in rat at 10 mg/kg; type: ADME, organism-based; settings: in vivo
# [5] = Clearance in rat; type: ADME, organism-based; settings: in vivo
# [6] = Ratio of drug level in brain to plasma in rat at 3 mg/kg, po after 1 hr; type: ADME, organism-based; parameters: dose 3 mg/kg, route oral; settings: read-out: BPR
# [7] = Oral bioavailability in rat; type: ADME, organism-based; settings: in vivo
# [8] = Half life in rat; type: ADME, organism-based; settings: in vivo
# [9] = target: Voltage-gated inwardly rectifying potassium channel KCNH2 (Homo sapiens, UniProt Q12809); test: Inhibition of human ERG
# [10] = Fraction unbound in rat plasma by equilibrium dialysis method; type: ADME, cell-free
# [11] = target: L-type calcium channel, phenylalkylamine binding site (Rattus norvegicus, UniProt P22002+P27732+Q02485); test: Inhibition of rat L-type calcium channel phenylalkylamine binding site at 10 uM relative to control
# [12] = Fraction unbound in human plasma by equilibrium dialysis method; type: ADME, cell-free
# MAO-A = MAO-A (Homo sapiens, UniProt P21397); test: Inhibition of human MAO-A at 10 uM relative to control
# [13] = target: L-type calcium channel, dihydropyridine binding site (Rattus norvegicus, UniProt P22002+P27732+Q02485); test: Inhibition of rat L-type calcium channel dihydropyridine binding site at 10 uM relative to control
# hERG (KCNH2) [14] = target: T3, hERG (KCNH2) (Homo sapiens, UniProt Q12809); test: Inhibition of human ERG at 10 uM relative to control
# T3 sequence (Q12809 whole entry): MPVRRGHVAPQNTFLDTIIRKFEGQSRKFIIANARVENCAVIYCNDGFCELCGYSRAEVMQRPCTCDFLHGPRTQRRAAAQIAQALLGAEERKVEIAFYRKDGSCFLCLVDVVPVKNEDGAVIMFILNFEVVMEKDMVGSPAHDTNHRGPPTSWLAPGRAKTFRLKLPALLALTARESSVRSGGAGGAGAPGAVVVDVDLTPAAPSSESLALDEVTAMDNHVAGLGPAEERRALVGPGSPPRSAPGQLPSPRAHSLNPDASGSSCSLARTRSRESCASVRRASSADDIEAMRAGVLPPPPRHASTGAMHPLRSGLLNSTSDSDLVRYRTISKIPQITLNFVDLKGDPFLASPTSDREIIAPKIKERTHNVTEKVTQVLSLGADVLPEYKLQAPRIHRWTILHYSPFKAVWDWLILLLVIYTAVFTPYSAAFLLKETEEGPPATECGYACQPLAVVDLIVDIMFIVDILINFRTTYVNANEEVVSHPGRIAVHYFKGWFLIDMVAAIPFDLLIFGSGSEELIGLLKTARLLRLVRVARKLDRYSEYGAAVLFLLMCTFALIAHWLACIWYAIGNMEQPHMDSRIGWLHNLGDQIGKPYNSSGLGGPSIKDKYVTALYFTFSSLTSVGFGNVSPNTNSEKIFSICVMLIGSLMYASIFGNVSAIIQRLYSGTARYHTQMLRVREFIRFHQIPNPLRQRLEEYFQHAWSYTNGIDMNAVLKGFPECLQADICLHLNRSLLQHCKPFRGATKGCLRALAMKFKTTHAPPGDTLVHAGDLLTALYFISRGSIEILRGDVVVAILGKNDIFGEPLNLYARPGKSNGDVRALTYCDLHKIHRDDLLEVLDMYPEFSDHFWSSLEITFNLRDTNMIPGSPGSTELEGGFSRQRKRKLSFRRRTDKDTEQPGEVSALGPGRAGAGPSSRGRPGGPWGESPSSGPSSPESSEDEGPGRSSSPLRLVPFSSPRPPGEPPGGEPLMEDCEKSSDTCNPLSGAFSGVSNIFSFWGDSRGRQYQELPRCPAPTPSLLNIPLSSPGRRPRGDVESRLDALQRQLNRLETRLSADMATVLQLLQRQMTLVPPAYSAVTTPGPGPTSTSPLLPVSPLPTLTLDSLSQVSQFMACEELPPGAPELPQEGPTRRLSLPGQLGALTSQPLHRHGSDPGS
# [15] = target: L-type calcium channel, benzothiazepine binding site (Rattus norvegicus, UniProt P22002+P27732+Q02485); test: Inhibition of rat L-type calcium channel benzothiazepine binding site at 10 uM relative to control
# [16] = Cmax in rat EEG model at 15 mg/kg, po; type: ADME, organism-based; parameters: dose 15 mg/kg, route oral; settings: in vivo
# Mu-type opioid receptor = Mu-type opioid receptor (Homo sapiens, UniProt P35372); test: Inhibition of human mu opioid receptor
# Chain of Mu-type opioid receptor (P35372 whole entry): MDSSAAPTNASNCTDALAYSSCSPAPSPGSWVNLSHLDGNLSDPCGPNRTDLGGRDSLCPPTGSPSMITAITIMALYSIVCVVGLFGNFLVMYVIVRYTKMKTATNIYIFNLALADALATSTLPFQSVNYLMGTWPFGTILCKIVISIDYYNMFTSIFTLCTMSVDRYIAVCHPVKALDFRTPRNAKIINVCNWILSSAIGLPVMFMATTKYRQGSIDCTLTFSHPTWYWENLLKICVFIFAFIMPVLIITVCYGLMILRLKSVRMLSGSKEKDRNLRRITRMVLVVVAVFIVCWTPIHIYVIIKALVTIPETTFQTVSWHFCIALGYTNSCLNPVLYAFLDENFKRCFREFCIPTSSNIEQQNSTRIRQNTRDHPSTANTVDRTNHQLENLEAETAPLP
# [17] = target: 5-hydroxytryptamine receptor 1A (Homo sapiens, UniProt P08908); test: Inhibition of human 5-HT1A receptor
# Chain of 5-hydroxytryptamine receptor 1A (P08908 whole entry): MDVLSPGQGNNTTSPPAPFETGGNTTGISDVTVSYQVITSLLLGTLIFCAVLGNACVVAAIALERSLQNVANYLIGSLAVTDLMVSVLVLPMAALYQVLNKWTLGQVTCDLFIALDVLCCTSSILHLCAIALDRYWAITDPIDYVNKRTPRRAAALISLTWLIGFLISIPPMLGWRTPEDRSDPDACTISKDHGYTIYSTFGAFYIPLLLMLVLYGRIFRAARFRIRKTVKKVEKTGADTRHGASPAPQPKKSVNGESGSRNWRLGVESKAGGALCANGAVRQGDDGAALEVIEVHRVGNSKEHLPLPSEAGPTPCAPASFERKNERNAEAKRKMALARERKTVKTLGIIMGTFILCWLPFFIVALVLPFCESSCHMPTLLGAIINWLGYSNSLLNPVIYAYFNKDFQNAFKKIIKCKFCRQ
# Nucleic Acid = test: Ratio of drug level in CSF to plasma in rat at 3 mg/kg, po after 1 hr; type: ADME, organism-based; parameters: dose 3 mg/kg, route oral
# hERG (KCNH2) [18] = target: T3, hERG (KCNH2); test: Inhibition of human ERG at 10 nM relative to control
# hERG (KCNH2) [19] = target: T3, hERG (KCNH2); test: Inhibition of human ERG at 1 uM relative to control
# MAO-B = MAO-B (Homo sapiens, UniProt P27338); test: Inhibition of human MAO-B at 10 uM relative to control
# Chain of MAO-B (P27338 whole entry): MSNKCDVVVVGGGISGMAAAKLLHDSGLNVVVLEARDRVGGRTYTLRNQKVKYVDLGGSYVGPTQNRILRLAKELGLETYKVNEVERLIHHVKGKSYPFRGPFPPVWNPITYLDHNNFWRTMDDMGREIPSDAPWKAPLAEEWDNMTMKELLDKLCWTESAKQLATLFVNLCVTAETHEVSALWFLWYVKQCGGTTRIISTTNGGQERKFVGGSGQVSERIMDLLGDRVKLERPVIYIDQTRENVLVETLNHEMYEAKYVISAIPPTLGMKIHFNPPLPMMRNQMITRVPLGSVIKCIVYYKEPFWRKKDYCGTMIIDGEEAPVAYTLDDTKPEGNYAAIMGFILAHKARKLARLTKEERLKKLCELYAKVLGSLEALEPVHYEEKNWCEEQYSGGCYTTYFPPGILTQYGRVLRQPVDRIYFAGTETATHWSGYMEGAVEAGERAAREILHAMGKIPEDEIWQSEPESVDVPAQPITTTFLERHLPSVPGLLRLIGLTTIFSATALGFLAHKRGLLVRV
# MDR1 (P-gp, ABCB1) = MDR1 (P-gp, ABCB1) (Homo sapiens, UniProt P08183); test: Activity at human MDR1 expressed in pig LLC-PK cells assessed as efflux ratio of permeability from basolateral to apical side over apical to basolateral side; type: ADME, cell-based; settings: LLC-PK1
# Chain of MDR1 (P-gp, ABCB1) (P08183 whole entry): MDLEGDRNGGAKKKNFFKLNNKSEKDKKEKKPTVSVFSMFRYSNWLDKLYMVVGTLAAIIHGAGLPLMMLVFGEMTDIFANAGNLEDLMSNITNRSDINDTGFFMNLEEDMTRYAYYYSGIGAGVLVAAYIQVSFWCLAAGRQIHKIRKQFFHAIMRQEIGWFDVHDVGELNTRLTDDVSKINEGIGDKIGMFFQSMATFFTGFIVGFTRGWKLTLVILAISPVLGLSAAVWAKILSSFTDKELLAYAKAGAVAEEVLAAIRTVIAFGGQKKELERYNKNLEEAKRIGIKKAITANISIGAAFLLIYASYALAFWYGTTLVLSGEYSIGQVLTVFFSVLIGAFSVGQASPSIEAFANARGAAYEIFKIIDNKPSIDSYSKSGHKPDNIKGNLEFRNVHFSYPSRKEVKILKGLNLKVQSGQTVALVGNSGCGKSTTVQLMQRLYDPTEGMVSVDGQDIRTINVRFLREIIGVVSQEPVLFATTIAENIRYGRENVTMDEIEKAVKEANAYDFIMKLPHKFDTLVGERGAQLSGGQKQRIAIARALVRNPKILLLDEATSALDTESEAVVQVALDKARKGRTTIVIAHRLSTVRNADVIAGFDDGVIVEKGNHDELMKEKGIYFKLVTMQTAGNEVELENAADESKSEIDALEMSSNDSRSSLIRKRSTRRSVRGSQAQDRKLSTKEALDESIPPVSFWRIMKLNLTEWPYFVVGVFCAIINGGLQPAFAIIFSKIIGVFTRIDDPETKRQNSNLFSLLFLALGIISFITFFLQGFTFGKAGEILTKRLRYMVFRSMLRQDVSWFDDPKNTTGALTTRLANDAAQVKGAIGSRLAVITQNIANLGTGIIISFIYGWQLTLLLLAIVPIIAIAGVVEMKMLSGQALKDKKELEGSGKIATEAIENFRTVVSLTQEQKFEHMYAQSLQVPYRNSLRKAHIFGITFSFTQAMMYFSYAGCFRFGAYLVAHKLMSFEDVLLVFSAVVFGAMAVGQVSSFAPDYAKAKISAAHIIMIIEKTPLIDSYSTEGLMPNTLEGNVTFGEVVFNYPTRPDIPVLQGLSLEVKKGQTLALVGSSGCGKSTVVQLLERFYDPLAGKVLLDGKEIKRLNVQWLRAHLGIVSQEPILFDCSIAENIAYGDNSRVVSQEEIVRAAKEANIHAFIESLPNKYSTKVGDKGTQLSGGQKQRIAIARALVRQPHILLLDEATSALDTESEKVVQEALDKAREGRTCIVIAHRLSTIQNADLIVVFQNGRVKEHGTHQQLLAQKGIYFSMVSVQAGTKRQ
# Orexin receptor type 2 [20] = target: T2, Orexin receptor type 2; test: Antagonist activity at human orexin-2 receptor assessed as inhibition of orexin-A-induced intracellular calcium mobilization after 30 mins by cell-based FLIPR assay; type: functional
# D(3) dopamine receptor = D(3) dopamine receptor (Homo sapiens, UniProt P35462); test: Inhibition of human dopamine D3 receptor
# Chain of D(3) dopamine receptor (P35462 whole entry): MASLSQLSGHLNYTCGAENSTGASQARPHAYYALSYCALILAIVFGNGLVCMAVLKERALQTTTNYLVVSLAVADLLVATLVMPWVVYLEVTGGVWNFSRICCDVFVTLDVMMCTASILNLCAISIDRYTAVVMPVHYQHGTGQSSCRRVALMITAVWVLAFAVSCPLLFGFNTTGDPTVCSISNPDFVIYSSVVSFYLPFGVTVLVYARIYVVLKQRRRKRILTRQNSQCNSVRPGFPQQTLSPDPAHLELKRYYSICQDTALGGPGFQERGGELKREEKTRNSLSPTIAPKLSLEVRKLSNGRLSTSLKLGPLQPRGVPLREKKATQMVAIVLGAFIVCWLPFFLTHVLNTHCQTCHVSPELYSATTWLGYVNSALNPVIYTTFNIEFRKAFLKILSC
# [21] = target: 5-hydroxytryptamine receptor 2B (Homo sapiens, UniProt P41595); test: Inhibition of human 5-HT2B receptor
# Chain of 5-hydroxytryptamine receptor 2B (P41595 whole entry): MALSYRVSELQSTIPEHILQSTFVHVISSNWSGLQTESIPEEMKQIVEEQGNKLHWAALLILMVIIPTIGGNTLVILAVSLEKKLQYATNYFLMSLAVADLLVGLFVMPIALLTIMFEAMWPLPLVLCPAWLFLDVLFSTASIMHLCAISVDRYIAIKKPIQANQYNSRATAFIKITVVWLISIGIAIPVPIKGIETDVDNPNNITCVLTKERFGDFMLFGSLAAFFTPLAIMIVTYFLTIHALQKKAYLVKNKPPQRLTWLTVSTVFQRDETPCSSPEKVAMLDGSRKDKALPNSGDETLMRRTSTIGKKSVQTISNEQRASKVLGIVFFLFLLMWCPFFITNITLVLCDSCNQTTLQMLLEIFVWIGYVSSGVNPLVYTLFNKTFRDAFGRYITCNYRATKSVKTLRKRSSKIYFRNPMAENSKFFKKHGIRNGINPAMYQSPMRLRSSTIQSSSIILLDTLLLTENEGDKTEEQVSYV
# [22] = Inhibition of rabbit monoamine transporter; parameters: species or system Oryctolagus cuniculus
# [23] = AUC in rat EEG model at 15 mg/kg, po; type: ADME, organism-based; parameters: dose 15 mg/kg, route oral; settings: in vivo
# [24] = Lipophilicity, log P of the compound; type: physicochemical; settings: octanol/water
# [25] = target: T1, Orexin/Hypocretin receptor type 1; test: Antagonist activity at human orexin-1 receptor assessed as inhibition of orexin-A-induced intracellular calcium mobilization after 30 mins by cell-based FLIPR assay; type: functional
# Summary of the method: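 Cell-based FLIPR functional assay in orexin receptor-expressing cells, with Ca2+ flux as the read-out of orexin-driven receptor activation.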
# [26] = target: 5-hydroxytryptamine receptor 1B (Rattus norvegicus, UniProt P28564); test: Inhibition of rat 5-HT1B receptor
# Chain of 5-hydroxytryptamine receptor 1B (P28564 whole entry): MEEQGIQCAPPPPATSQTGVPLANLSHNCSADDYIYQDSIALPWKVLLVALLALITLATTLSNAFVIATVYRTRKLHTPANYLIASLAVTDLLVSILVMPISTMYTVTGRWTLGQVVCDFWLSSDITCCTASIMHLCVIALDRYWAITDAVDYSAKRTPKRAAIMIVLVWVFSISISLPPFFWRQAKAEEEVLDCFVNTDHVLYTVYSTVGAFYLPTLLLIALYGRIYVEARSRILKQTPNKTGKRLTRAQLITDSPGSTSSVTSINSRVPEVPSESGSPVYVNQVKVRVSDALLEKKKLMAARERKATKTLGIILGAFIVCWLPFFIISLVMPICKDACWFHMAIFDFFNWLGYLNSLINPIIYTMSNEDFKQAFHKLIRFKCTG
# [27] = Inhibition of guinea pig adenosine transporter; parameters: species or system Cavia porcellus
# hERG (KCNH2) [28] = target: T3, hERG (KCNH2); test: Inhibition of human ERG at 0.1 uM relative to control
compound,measurement,setting,value
COc1cccc(CNC(=O)c2cc(-c3cc(C)cc(C)c3)cnc2-c2cccnc2)c1,pKi,[1],5.47
same,Ratio Ki,Homo sapiens,83
same,pKi,Orexin receptor type 2 [2],7.39
COc1ccc(CNC(=O)c2cc(-c3cc(C(F)(F)F)cc(C(F)(F)F)c3)cnc2-c2cccnc2)cc1OC,pKi,[1],4.19
same,Ratio Ki,Homo sapiens,537
same,pKi,Orexin receptor type 2 [2],6.92
Cc1cc(C)cc(-c2cnc(-c3cccnc3)c(C(=O)NCc3ccc(N(C)C)cc3)c2)c1,pKi,[1],6.08
same,Ratio Ki,Homo sapiens,174
same,pKi,Orexin receptor type 2 [2],8.32
Cc1cc(C)cc(-c2cnc(-c3cccnc3)c(C(=O)N(C)Cc3ccc4c(c3)OCO4)c2)c1,pKi,[1],5.72
same,Ratio Ki,Homo sapiens,3.3
same,pKi,Orexin receptor type 2 [2],6.24
COc1ccc(CNC(=O)c2cc(-c3cc(F)cc(F)c3)cnc2-c2cccnc2)cc1OC,pKi,[1],5.29
same,Ratio Ki,Homo sapiens,620
same,pKi,Orexin receptor type 2 [2],8.08
COc1ccc(CNC(=O)c2cc(-c3cccc(Cl)c3)cnc2-c2cccnc2)cc1OC,pKi,[1],6.13
same,Ratio Ki,Homo sapiens,574
same,pKi,Orexin receptor type 2 [2],8.89
Cc1cc(C)cc(-c2cnc(-c3cccnc3)c(C(=O)NCc3ccc(C(F)(F)F)c(F)c3)c2)c1,pKi,[1],6.63
same,Ratio Ki,Homo sapiens,58
same,pKi,Orexin receptor type 2 [2],8.39
Cc1cc(C)cc(-c2cnc(-c3cccnc3)c(C(=O)NCc3ccc4c(c3)CCN4C)c2)c1,pKi,[1],6.56
same,Ratio Ki,Homo sapiens,91
same,pKi,Orexin receptor type 2 [2],8.52
COc1ccc(CNC(=O)c2cc(-c3cc(C)cc(C)c3)cnc2-c2cccnc2)cc1OC,pKi,[1],6.34
same,clearance,[3],66 mL/min/kg
same,bioavailability,[4],12%
same,Ratio Ki,Homo sapiens,660
same,pKi,Orexin receptor type 2 [2],9.15
Cc1cc(C)cc(-c2cnc(-c3cccnc3)c(C(=O)NCc3ccc4c(c3)OCO4)c2)c1,pKi,[1],5.45
same,Ratio Ki,Homo sapiens,208
same,pKi,Orexin receptor type 2 [2],7.77
COc1ccc(CNC(=O)c2cc(-c3cc(Cl)cc(Cl)c3)cnc2-c2cccnc2)cc1OC.Cl,clearance,[5],39 mL/min/kg
same,Kp at 1 h,[6],0.19
same,bioavailability,[7],55%
same,half-life,[8],54 min
Cc1cc(C)cc(-c2cnc(-c3cccnc3)c(C(=O)NCc3ccc(F)c(C)c3)c2)c1,pKi,[1],5.96
same,Ratio Ki,Homo sapiens,61
same,pKi,Orexin receptor type 2 [2],7.74
COc1ccc(CNC(=O)c2cc(-c3cc(C)cc(F)c3)cnc2-c2cccnc2)cc1OC,pKi,[1],5.97
same,Ratio Ki,Homo sapiens,1340
same,pKi,Orexin receptor type 2 [2],9.10
COc1ccc(CNC(=O)c2cc(-c3cc(C)cc(C)c3)cnc2-c2cccnc2)cc1,pKi,[1],5.53
same,Ratio Ki,Homo sapiens,135
same,pKi,Orexin receptor type 2 [2],7.66
Cc1cc(C)cc(-c2cnc(-c3cccnc3)c(C(=O)N(C)Cc3ccc4nccnc4c3)c2)c1,pKi,[1],5.14
same,Ratio Ki,Homo sapiens,92
same,pKi,Orexin receptor type 2 [2],7.11
COc1ccc(CNC(=O)c2cc(-c3cc(Cl)cc(Cl)c3)cnc2-c2cccnc2)cc1OC,pIC50,[9],5.16
same,fraction unbound,[10],0.047
same,inhibition at 10 µM,[11],4%
same,fraction unbound,[12],0.032
same,pKi,[1],7.02
same,inhibition at 10 µM,MAO-A,41%
same,inhibition at 10 µM,[13],24%
same,inhibition at 10 µM,hERG (KCNH2) [14],58%
same,inhibition at 10 µM,[15],1%
same,Cmax,[16],2300 nM
same,pIC50,Mu-type opioid receptor,5.30
same,pKi,Mu-type opioid receptor,5.69
same,pIC50,[17],5.64
same,pKi,[17],5.88
same,Ratio,Nucleic Acid,0.2%
same,inhibition at 0.01 µM,hERG (KCNH2) [18],3%
same,inhibition at 1 µM,hERG (KCNH2) [19],17%
same,inhibition at 10 µM,MAO-B,31%
same,efflux ratio,"MDR1 (P-gp, ABCB1)",6.4
same,pIC50,Orexin receptor type 2 [20],7.92
same,pIC50,D(3) dopamine receptor,5.02
same,pKi,D(3) dopamine receptor,5.49
same,pIC50,[21],5.98
same,pKi,[21],6.18
same,pIC50,[22],5.09
same,pKi,[22],5.17
same,AUC,[23],9 µM·h
same,logP,[24],3.6
same,pKi,Orexin receptor type 2 [2],10.15
same,pIC50,[25],6.53
same,pIC50,[26],5.62
same,pKi,[26],5.64
same,pIC50,[27],5.60
same,pKi,[27],6.06
same,inhibition at 0.1 µM,hERG (KCNH2) [28],12%
COc1ccc(CNC(=O)c2cc(-c3cc(F)cc(Cl)c3)cnc2-c2cccnc2)cc1OC,pKi,[1],5.96
same,Ratio Ki,Homo sapiens,1810
same,pKi,Orexin receptor type 2 [2],9.22
